In ChEMBL document CHEMBL1134691, “3-Phenyl-5-acyloxymethyl-2H,5H-furan-2-ones: synthesis and biological activity of a novel group of potential antifungal drugs” (2001) one finds MIC data, which are given here for 2 molecules.

Assay [1] has as its system Lichtheimia corymbifera. The experiment in a line: In vitro inhibition of Absidia corymbifera 272 growth for 24 hours. The format is functional. The conditions noted are these: Lichtheimia corymbifera, 24 h; read-out: MIC. In short, it runs like this: (§1)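 Filamentous isolates tested by microdilution per NCCLS M27-A in RPMI 1640 plus L-glutamine, buffered with 0.165 M MOPS to pH 7.0. Final inoculum 5 × 10^3 cfu/mL. Compounds in DMSO (final ≤2%), 2-fold series over 1000–0.24 µmol/L. Plates held at 35 °C and read visually after 24 and 48 h. MIC taken as 80% inhibition of control growth; determined twice in duplicate.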

The subject of assay [2] is Lichtheimia corymbifera. The experiment in a line: In vitro inhibition of Absidia corymbifera 272 growth for 48 hours. Format: functional. The settings on record: Lichtheimia corymbifera, 48 h; read-out: MIC. The procedure, abridged: as §1
The test system of assay [3] is Pichia kudriavzevii. The experiment in a line: Inhibition of Candida krusei ATCC 6258 growth for 24 hours in vitro. The format is functional. The conditions noted are these: ATCC 6258, 24 h. In short, it runs like this:
(§2)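 NCCLS M27-A broth microdilution in RPMI 1640 with L-glutamine and 0.165 M MOPS, pH 7.0. Isolates kept on Sabouraud dextrose agar. Inoculum 5 × 10^3 cfu/mL final. Compounds were diluted in DMSO (≤2% final) and tested in 2-fold dilutions of 1000–0.24 µmol/L. Incubation at 35 °C, OD540 read at 24 and 48 h. MIC = 80% growth inhibition versus control; assays run twice in duplicate.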

Assay [4] concerns Pichia kudriavzevii. The experiment in a line: Inhibition of Candida krusei ATCC 6258 growth for 48 hours in vitro. The format is functional. The conditions noted are these: ATCC 6258, 48 h. The procedure, abridged: as §2
In assay [5] the test system is Pichia kudriavzevii. The assay is described as follows: Inhibition of Candida krusei E28 growth for 24 hours in vitro. Format: functional. In short, it runs like this:
as §2

Assay [6] concerns Pichia kudriavzevii. The experiment in a line: Inhibition of Candida krusei E28 growth for 48 hours in vitro. Format: functional. The procedure, abridged: as §2
Assay [7] concerns Aspergillus fumigatus. The experiment in a line: Inhibition of Aspergillus fumigatus 231 growth for 48 hours in vitro. Format: functional. The conditions noted are these: Aspergillus fumigatus, 48 h; read-out: MIC. The procedure, abridged: as §1
Assay [8] concerns Clavispora lusitaniae. The experiment in a line: Inhibition of Candida lusitaniae 2446/I growth for 24 hours in vitro. Format: functional. The settings on record: Clavispora lusitaniae, 24 h; read-out: MIC. The procedure, abridged: as §2
The test system of assay [9] is Clavispora lusitaniae. The experiment in a line: Inhibition of Candida lusitaniae 2446/I growth for 48 hours in vitro. The format is functional. The settings on record: Clavispora lusitaniae, 48 h; read-out: MIC. In short, it runs like this: as §2
In assay [10] the test system is Candida parapsilosis. The experiment in a line: Inhibition of Candida parapsilosis ATCC 22019 growth for 24 hours in vitro. Format: functional. The settings on record: Lodderomyces parapsilosis, ATCC 22019, 24 h. The procedure, abridged:
as §2

The test system of assay [11] is Candida parapsilosis. The experiment in a line: Inhibition of Candida parapsilosis ATCC 22019 growth for 48 hours in vitro. Format: functional. The settings on record: Lodderomyces parapsilosis, ATCC 22019, 48 h. In short, it runs like this: as §2
The subject of assay [12] is Candida albicans. The experiment in a line: Inhibition of Candida albicans ATCC 44859 growth for 24 hours in vitro. Format: functional. The conditions noted are these: Candida albicans, ATCC 44859, 24 h; read-out: MIC. In short, it runs like this: as §2
For assay [13], the system named is Candida albicans. The experiment in a line: Inhibition of Candida albicans ATCC 44859 growth for 48 hours in vitro. The format is functional. The conditions noted are these: Candida albicans, ATCC 44859, 48 h; read-out: MIC. In short, it runs like this:
as §2

Assay [14] has as its system Candida albicans. The assay is described as follows: Inhibition of Candida albicans ATCC 90028 for 24 hours in vitro. The format is functional. The settings on record: ATCC 90028, 24 h. The procedure, abridged:
as §2

Assay [15] relates to Candida albicans. The experiment in a line: Inhibition of Candida albicans ATCC 90028 for 48 hours in vitro. The format is functional. The conditions noted are these: ATCC 90028, 48 h. In short, it runs like this:
as §2

For assay [16], the system named is Nakaseomyces glabratus. The experiment in a line: Inhibition of Candida glabrata 20/I growth for 24 hours in vitro. The settings on record: Nakaseomyces glabratus, 24 h; read-out: MIC. The format is functional. The procedure, abridged:
as §2

Assay [17] has as its system Nakaseomyces glabratus. The assay is described as follows: Inhibition of Candida glabrata 20/I growth for 48 hours in vitro. Format: functional. The settings on record: Nakaseomyces glabratus, 48 h; read-out: MIC. In short, it runs like this: as §2
Assay [18] has as its system Candida tropicalis. The assay is described as follows: Inhibition of Candida tropicalis 156 growth for 24 hours in vitro. The format is functional. In short, it runs like this:
as §2

In assay [19] the test system is Trichosporon beigelii. The experiment in a line: Inhibition of Trichosporon beigelli 1188 for 24 hours in vitro. Format: functional. The conditions noted are these: Trichosporon beigelii, 24 h; read-out: MIC. In short, it runs like this: (§3)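 Microdilution following NCCLS M27-A. Medium: RPMI 1640 with L-glutamine, 0.165 M MOPS, pH 7.0. Final inoculum 5 × 10^3 cfu/mL. Compounds dissolved in DMSO, final ≤2%, serially halved from 1000 to 0.24 µmol/L. Incubated at 35 °C and read at 24 and 48 h. MIC defined as 80% inhibition of control growth; run twice in duplicate.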

Assay [20] relates to Trichosporon beigelii. The assay is described as follows: Inhibition of Trichosporon beigelli 1188 for 48 hours in vitro. Format: functional. The settings on record: Trichosporon beigelii, 48 h; read-out: MIC. The procedure, abridged: as §3
Assay [21] is described as follows: Inhibition of Trichophyton mentagrophytes 445 growth for 72 hours in vitro. The format is functional, Arthroderma benhamiae. The settings on record: Trichophyton benhamiae, 72 h; read-out: MIC. The procedure, abridged:
(§4)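 Dermatophyte grown in MOPS-buffered (0.165 M, pH 7.0) RPMI 1640 containing L-glutamine, in an M27-A microdilution format. Inoculum 5 × 10^3 cfu/mL final. Compounds from DMSO stocks (≤2% final), 2-fold dilutions 1000–0.24 µmol/L. Incubated at 35 °C, growth judged visually at 72 and 120 h. MIC endpoint is 80% inhibition relative to control; measured twice in duplicate.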

Assay [22] is described as follows: Inhibition of Trichophyton mentagrophytes 445 growth for 120 hours in vitro. The format is functional, Arthroderma benhamiae. The settings on record: Trichophyton benhamiae, 120 h; read-out: MIC. In short, it runs like this: as §4
For assay [23], the system named is Aspergillus fumigatus. The experiment in a line: Inhibition of Aspergillus fumigatus 231 growth for 24 hours in vitro. Format: functional. The settings on record: Aspergillus fumigatus, 24 h; read-out: MIC. In short, it runs like this:
as §1

The subject of assay [24] is Candida tropicalis. The experiment in a line: Inhibition of Candida tropicalis 156 growth for 48 hours in vitro. The format is functional. The procedure, abridged: as §2
Setting [25] is: Pichia kudriavzevii, read-out: MIC.
[26] abbreviates: Candida albicans, read-out: MIC.

SMILES strings stand for the structures. ≈ marks a conversion by molar mass, not a printed value.

The term MIC denotes the smallest concentration in the dilution series that meets the test's criterion for growth inhibition.

In the case of `CC(C)(C)C(=O)OCC1C=C(c2ccc(Br)cc2)C(=O)O1` (stereo not drawn), the minimal inhibitory concentration (MIC) in the assay with Lichtheimia corymbifera [1] is 7.81 µM (≈ 2.76 µg/mL); in the assay on Lichtheimia corymbifera [2], 15.6 µM (≈ 5.52 µg/mL); in the assay on Pichia kudriavzevii [3] (setting [25]), 3.91 µM (≈ 1.38 µg/mL); in the assay with Pichia kudriavzevii [4] (setting [25]) it was 7.81 µM (≈ 2.76 µg/mL); in the assay with Pichia kudriavzevii [5] (Pichia kudriavzevii, 24 h, read-out: MIC) it was 7.81 µM (≈ 2.76 µg/mL); in the assay on Pichia kudriavzevii [6] (Pichia kudriavzevii, 48 h, read-out: MIC) it was 7.81 µM (≈ 2.76 µg/mL). Besides, the minimal inhibitory concentration (MIC) amounted to 3.91 µM (≈ 1.38 µg/mL) in the assay with Aspergillus fumigatus [7]; 3.91 µM (≈ 1.38 µg/mL) with Clavispora lusitaniae [8]; 7.81 µM (≈ 2.76 µg/mL) in the assay on Clavispora lusitaniae [9]; 3.91 µM (≈ 1.38 µg/mL) with Candida parapsilosis [10] (read-out: MIC); 15.6 µM (≈ 5.52 µg/mL) in the assay on Candida parapsilosis [11] (read-out: MIC); 0.49 µM (≈ 0.173 µg/mL) in the assay with Candida albicans [12]. For the same molecule, the MIC stood at 1.95 µM (≈ 0.689 µg/mL) in the assay on Candida albicans [13]; 1.95 µM (≈ 0.689 µg/mL) in the assay on Candida albicans [14] (setting [26]); 7.81 µM (≈ 2.76 µg/mL) with Candida albicans [15] (setting [26]); 1.95 µM (≈ 0.689 µg/mL) in the assay on Nakaseomyces glabratus [16]; 1.95 µM (≈ 0.689 µg/mL) with Nakaseomyces glabratus [17]; 7.81 µM (≈ 2.76 µg/mL) in the assay with Candida tropicalis [18] (Candida tropicalis, 24 h, read-out: MIC). For the same molecule, the MIC in the assay on Trichosporon beigelii [19] came to 7.81 µM (≈ 2.76 µg/mL); in the assay on Trichosporon beigelii [20], 7.81 µM (≈ 2.76 µg/mL); in [21] it was 1.95 µM (≈ 0.689 µg/mL); in [22] it was 3.91 µM (≈ 1.38 µg/mL); in the assay on Aspergillus fumigatus [23], 0.98 µM (≈ 0.346 µg/mL); with Candida tropicalis [24] (Candida tropicalis, 48 h, read-out: MIC), 7.81 µM (≈ 2.76 µg/mL).
For the molecule `COc1ccc(C2=CC(CO)OC2=O)cc1` (stereo not drawn), the MIC was found to be 31.2 µM (≈ 6.88 µg/mL) in the assay with Lichtheimia corymbifera [1]; 62.5 µM (≈ 13.8 µg/mL) in the assay with Lichtheimia corymbifera [2]; 62.5 µM (≈ 13.8 µg/mL) with Pichia kudriavzevii [3]; 125 µM (≈ 27.5 µg/mL) against Pichia kudriavzevii [4]; 62.5 µM (≈ 13.8 µg/mL) with Pichia kudriavzevii [5]; 125 µM (≈ 27.5 µg/mL) in the assay on Pichia kudriavzevii [6]. In addition, the MIC in the assay with Aspergillus fumigatus [7] came to 500 µM (≈ 110 µg/mL); with Clavispora lusitaniae [8], 31.2 µM (≈ 6.88 µg/mL); in the assay with Clavispora lusitaniae [9], 125 µM (≈ 27.5 µg/mL); against Candida parapsilosis [10], 250 µM (≈ 55.1 µg/mL); against Candida parapsilosis [11], 500 µM (≈ 110 µg/mL); in the assay with Candida albicans [12] it was 15.6 µM (≈ 3.44 µg/mL). Also, the MIC in the assay with Candida albicans [13] was 62.5 µM (≈ 13.8 µg/mL); against Candida albicans [14], 31.2 µM (≈ 6.88 µg/mL); against Candida albicans [15], 62.5 µM (≈ 13.8 µg/mL); in the assay with Nakaseomyces glabratus [16] it was 125 µM (≈ 27.5 µg/mL); with Nakaseomyces glabratus [17], 250 µM (≈ 55.1 µg/mL); in the assay on Candida tropicalis [18] it was 125 µM (≈ 27.5 µg/mL). Further, the MIC in the assay with Trichosporon beigelii [19] amounted to 500 µM (≈ 110 µg/mL); with Trichosporon beigelii [20] it was 1000 µM (≈ 220 µg/mL); in [21], 15.6 µM (≈ 3.44 µg/mL); in [22], 62.5 µM (≈ 13.8 µg/mL); with Aspergillus fumigatus [23], 125 µM (≈ 27.5 µg/mL); against Candida tropicalis [24] it was 250 µM (≈ 55.1 µg/mL).
